Data as given in ChEMBL document CHEMBL4321820, “Identification and Optimization of Mechanism-Based Fluoroallylamine Inhibitors of Lysyl Oxidase-like 2/3” (J Med Chem, 2019).

How the values were obtained:
[1] = target: T1, Amine oxidase [copper-containing] 3 (Homo sapiens, UniProt Q16853); experiment: Substrate activity at recombinant human SSAO assessed as compound oxidation by measuring oxidative turnover at 30 uM measured for 40 mins by horseradish peroxidase-coupled amplex red reagent-based fluorometric assay relative to DMSO; format: ADME
T1 sequence (Q16853 whole entry): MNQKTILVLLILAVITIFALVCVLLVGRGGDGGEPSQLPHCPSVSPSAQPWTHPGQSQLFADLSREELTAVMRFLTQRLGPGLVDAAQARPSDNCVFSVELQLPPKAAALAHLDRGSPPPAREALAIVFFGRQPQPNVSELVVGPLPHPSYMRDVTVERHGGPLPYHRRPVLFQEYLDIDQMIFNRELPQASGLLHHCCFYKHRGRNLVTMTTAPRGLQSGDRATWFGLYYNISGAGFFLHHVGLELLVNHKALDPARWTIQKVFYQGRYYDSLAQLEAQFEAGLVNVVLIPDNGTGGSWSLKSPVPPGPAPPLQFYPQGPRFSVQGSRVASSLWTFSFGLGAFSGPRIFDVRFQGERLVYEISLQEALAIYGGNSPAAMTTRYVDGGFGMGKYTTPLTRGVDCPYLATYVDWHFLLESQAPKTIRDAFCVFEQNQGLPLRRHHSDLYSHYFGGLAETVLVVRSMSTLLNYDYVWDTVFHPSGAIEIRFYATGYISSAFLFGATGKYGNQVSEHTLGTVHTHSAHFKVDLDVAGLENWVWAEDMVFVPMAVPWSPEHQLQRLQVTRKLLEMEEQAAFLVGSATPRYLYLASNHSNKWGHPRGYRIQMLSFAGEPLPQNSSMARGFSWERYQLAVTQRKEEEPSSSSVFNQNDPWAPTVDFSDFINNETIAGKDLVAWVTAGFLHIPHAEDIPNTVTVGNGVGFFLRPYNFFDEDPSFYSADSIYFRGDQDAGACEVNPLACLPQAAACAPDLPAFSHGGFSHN
How it was run: (§1)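 Compound oxidation measured without substrate by peroxidase-coupled fluorometric read-out of resorufin formation over 40 min at 37 °C in HEPES buffer. Amplex Red 20 µM, HRP 4 U/ml, test compound at final 30 µM. Enzyme source was human recombinant SSAO or AOC4 from diluted dog serum. Benzylamine at 600 µM served as positive control. Signal is expressed relative to DMSO-only background, so a value near 1 means no turnover.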

[2] = target: T2, Lysyl oxidase homolog 2 (Homo sapiens, UniProt Q9Y4K0); experiment: Inhibition of recombinant human C-terminal His-tagged […] (1-774 residues) expressed in mouse myeloma cells using putrescine as substrate preincubated with enzyme for 30 mins followed by substrate addition and measured every 2.5 mins for 30 mins by Amplex-Red oxidation assay; details: read-out: pIC50 (converted)
T2 sequence (Q9Y4K0 whole entry): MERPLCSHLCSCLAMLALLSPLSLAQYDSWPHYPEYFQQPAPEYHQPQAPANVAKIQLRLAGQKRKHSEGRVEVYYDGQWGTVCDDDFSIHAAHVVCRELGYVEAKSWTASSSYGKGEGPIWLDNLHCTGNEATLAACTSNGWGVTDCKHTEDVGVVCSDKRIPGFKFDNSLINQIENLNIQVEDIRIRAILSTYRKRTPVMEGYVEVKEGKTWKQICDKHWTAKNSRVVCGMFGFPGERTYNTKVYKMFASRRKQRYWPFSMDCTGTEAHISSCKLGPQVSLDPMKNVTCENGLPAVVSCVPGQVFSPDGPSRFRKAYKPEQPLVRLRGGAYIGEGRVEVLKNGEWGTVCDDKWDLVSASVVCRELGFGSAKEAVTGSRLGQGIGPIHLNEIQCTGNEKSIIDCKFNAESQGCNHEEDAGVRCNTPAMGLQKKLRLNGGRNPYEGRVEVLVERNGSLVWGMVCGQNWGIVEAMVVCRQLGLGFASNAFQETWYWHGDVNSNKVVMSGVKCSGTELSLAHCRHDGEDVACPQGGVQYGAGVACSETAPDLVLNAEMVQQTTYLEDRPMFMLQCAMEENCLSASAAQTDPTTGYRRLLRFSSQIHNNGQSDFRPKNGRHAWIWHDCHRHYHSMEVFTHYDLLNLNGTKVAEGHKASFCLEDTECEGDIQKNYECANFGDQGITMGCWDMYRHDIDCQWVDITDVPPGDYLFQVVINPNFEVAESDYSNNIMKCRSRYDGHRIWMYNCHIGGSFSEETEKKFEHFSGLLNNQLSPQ
How it was run: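 LOXL2 enzyme preincubated with compound for 30 min at 37 °C, then Amplex Red (120 µM) / HRP (1.5 U/mL) mix containing 5 mM putrescine added. Buffer: 1.2 M urea, 50 mM sodium borate, pH 8.2. H2O2 fluorescence (ex 565/em 590) read every 2.5 min for 30 min at 37 °C; BAPN 100 µM as positive control; n≥2.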

[3] = target: T3, Protein-lysine 6-oxidase (Bos taurus, UniProt P33072); experiment: Inhibition of LOX in bovine aorta using putrescine as substrate preincubated with enzyme for 30 mins followed by substrate addition and measured every 2.5 mins for 30 mins by Amplex-Red oxidation assay; format: tissue-based; details: read-out: pIC50 (converted)
T3 sequence (P33072 whole entry): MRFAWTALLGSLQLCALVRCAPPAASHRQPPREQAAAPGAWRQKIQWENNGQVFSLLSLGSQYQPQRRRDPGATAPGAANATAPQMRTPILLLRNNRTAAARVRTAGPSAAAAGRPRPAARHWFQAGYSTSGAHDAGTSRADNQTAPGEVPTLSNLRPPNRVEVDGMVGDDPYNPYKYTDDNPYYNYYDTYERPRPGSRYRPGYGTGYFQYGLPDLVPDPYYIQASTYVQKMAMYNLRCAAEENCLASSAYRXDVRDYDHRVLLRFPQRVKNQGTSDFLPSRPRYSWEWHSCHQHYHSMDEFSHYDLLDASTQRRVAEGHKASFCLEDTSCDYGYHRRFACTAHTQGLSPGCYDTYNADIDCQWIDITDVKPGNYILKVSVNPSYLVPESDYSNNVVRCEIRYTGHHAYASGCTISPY
How it was run: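 LOX extracted from calf aorta after PBS washing with 4 M urea/50 mM borate pH 8.2, concentrated on 10 kDa filters into 1.2 M urea/borate with protease inhibitors. Preincubated 30 min at 37 °C with compound, then Amplex Red/HRP with 10 mM putrescine; fluorescence read every 2.5 min for 30 min.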

[4] = Substrate activity at AOC4 in dog serum assessed as compound oxidation by measuring oxidative turnover at 30 uM measured for 40 mins by horseradish peroxidase-coupled amplex red reagent-based fluorometric assay relative to DMSO; format: ADME, cell-free, Canis lupus familiaris; how it was run: as §1
[5] = target: T1, Amine oxidase [copper-containing] 3; experiment: Inhibition of recombinant human SSAO using benzylamine as substrate preincubated with enzyme for 30 mins followed by substrate addition and measured every 2.5 mins for 30 mins by Amplex-Red oxidation assay; details: read-out: pIC50 (converted)
[6] = Selectivity index, ratio of IC50 for recombinant human C-terminal His-tagged […] (1-774 residues) expressed in mouse myeloma cells to IC50 for LOX in bovine aorta
[7] = target: T4, Amine oxidase [flavin-containing] B (Homo sapiens, UniProt P27338); experiment: Inhibition of recombinant human MAOB expressed in baculovirus infected in BTI cells using benzylamine as substrate preincubated with enzyme for 30 mins followed by substrate addition and measured every 2.5 mins for 30 mins by Amplex-Red oxidation assay; details: read-out: pIC50 (converted)
T4 sequence (P27338 whole entry): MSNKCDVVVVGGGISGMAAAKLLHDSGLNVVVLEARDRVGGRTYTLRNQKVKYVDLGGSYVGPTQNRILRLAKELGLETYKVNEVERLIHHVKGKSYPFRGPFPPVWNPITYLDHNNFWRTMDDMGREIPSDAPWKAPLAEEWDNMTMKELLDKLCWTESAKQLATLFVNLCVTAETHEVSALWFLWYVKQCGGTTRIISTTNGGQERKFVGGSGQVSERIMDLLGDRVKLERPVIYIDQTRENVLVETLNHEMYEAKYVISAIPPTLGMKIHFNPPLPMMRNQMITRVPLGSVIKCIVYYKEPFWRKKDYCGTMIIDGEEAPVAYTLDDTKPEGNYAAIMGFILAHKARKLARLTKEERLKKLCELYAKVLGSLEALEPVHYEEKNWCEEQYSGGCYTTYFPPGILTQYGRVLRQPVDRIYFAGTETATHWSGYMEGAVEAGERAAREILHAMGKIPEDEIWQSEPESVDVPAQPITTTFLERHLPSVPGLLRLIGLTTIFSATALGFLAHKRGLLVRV

| fold change (FC) [1] | IC50 [2] | IC50 [3] | fold change (FC) [4] | IC50 [5] | IC50 [7] | SMILES | IC50 ratio [6] |
| --- | --- | --- | --- | --- | --- | --- | --- |
| 2.8 | 794 nM | 3160 nM |  |  |  | Cc1c(-c2ccc(S(=O)(=O)N(C)C)cc2)c2ccccc2n1C/C(F)=C/CN.Cl |  |
|  | 200 nM | 631 nM |  |  |  | CS(=O)(=O)c1ccc(OCc2cn(C/C(F)=C/CN)nn2)cc1 |  |
|  | 126 nM | 15800 nM | 1 |  |  | Cc1c(-c2cccc(S(=O)(=O)N(C)C)c2)c2cc(-c3nnn[nH]3)ccc2n1C/C(F)=C/CN.Cl |  |
| > 4 | 20 nM | 501 nM |  |  |  | CN(C)S(=O)(=O)c1ccc(NCc2cn(C/C(F)=C/CN)nn2)cc1.Cl |  |
|  | 794 nM | 501 nM |  |  |  | CC(C)(C)c1ccc(OCc2cn(C/C(F)=C/CN)nn2)cc1 |  |
| 1.3 | 5.01 nM | 398 nM | 1.3 |  |  | Cc1c(-c2cccc(S(=O)(=O)N(C)C)c2)c2cc(S(C)(=O)=O)ccc2n1C/C(F)=C/CN.Cl |  |
|  | 794 nM | 3160 nM |  |  |  | CN(C)C(=O)c1ccc(OCc2cn(C/C(F)=C/CN)nn2)cc1 |  |
|  | 316 nM | 501 nM |  |  |  | NC/C=C(\F)Cn1cc(COc2ccccc2)nn1 |  |
| 1 | 20 nM | 1000 nM | 1.5 |  |  | Cc1c(-c2cccc(S(=O)(=O)N(C)C)c2)c2cc(NS(C)(=O)=O)ccc2n1C/C(F)=C/CN.Cl |  |
|  | 794 nM | 1000 nM |  |  |  | CS(=O)(=O)c1cccc(OCc2cn(C/C(F)=C/CN)nn2)c1 |  |
| 1.2 | 25.1 nM | 1580 nM | 1 |  |  | Cc1c(-c2cccc(S(=O)(=O)N(C)C)c2)c2cc(C(=O)N(C)C)ccc2n1C/C(F)=C/CN.Cl |  |
|  | 316 nM | 398 nM |  | > 3160 nM |  | C[C@H](NS(=O)(=O)c1ccc(OC/C(F)=C/CN)cc1)c1ccccc1 |  |
| 1.6 | 20 nM | 1260 nM | 6.4 |  |  | Cc1c(-c2cccc(S(=O)(=O)N(C)C)c2)c2ncccc2n1C/C(F)=C/CN.Cl | 70 |
|  | 2510 nM | 2000 nM |  | 50.1 nM |  | C[C@H](NS(=O)(=O)c1ccc(OC/C(F)=C\CN)cc1)c1ccccc1 |  |
| > 4 | 251 nM | 794 nM |  |  |  | CN(C)S(=O)(=O)c1ccc(-c2ccn(C/C(F)=C/CN)c2)cc1.Cl |  |
|  | 2000 nM | 3160 nM |  |  |  | CS(=O)(=O)c1ccccc1OCc1cn(C/C(F)=C/CN)nn1 |  |
| 1.2 | 126 nM | 3160 nM | 1.1 |  |  | Cc1c(-c2cccc(S(=O)(=O)N(C)C)c2)c2cc(Cl)ccc2n1C/C(F)=C/CN.Cl |  |
| > 4 | 126 nM | 794 nM |  |  |  | CN(C)S(=O)(=O)c1ccc(-c2cn(C/C(F)=C/CN)nn2)cc1.Cl |  |
| 1 | 50.1 nM | 1260 nM | 1.1 |  |  | Cc1c(-c2cccc(S(=O)(=O)N(C)C)c2)c2cc(O)ccc2n1C/C(F)=C/CN.Cl |  |
| 4.6 | 79.4 nM | 1580 nM | 1.6 |  |  | COc1ccc2c(c1)c(-c1cccc(S(=O)(=O)N(C)C)c1)c(C)n2C/C(F)=C/CN.Cl |  |
| 1.1 | 501 nM | 15800 nM | 1 |  |  | Cc1c(-c2cccc(S(=O)(=O)N(C)C)c2)c2ccc(C(=O)O)cc2n1C/C(F)=C/CN.Cl |  |
| 1 | 63.1 nM | 794 nM | 1.1 |  |  | Cc1c(-c2cccc(S(=O)(=O)N(C)C)c2)c2ccc(C(=O)N(C)C)cc2n1C/C(F)=C/CN.Cl |  |
| > 4 | 50.1 nM | 794 nM |  | > 31600 nM | 126 nM | CN(C)S(=O)(=O)c1ccc(OCc2cn(C/C(F)=C/CN)nn2)cc1.Cl |  |
| > 4 | 100 nM | 2000 nM |  |  |  | CN(C)S(=O)(=O)c1cccc(-c2ccn(C/C(F)=C/CN)c2)c1.Cl |  |
| 1.1 | 3160 nM | 20000 nM | 1.4 |  |  | Cc1c(-c2cccc(S(=O)(=O)N(C)C)c2)c2cccc(C(=O)N(C)C)c2n1C/C(F)=C/CN.Cl |  |
| > 4 | 12.6 nM | 631 nM |  |  |  | CN(C)S(=O)(=O)c1ccc(Cc2cn(C/C(F)=C/CN)nn2)cc1.Cl |  |
